# The list is not random: actives were taken first. Their share in the collection is about 3.5%.
# RGS4 inh: RGS4 inhibitors, primary screen, cell-based, HEK293 M3R inducible RGS4, calcium flux; Regulator of G-protein signaling 4 (Homo sapiens), P49798; Fluo-4 calcium flux; hits give high values; triggered by carbachol at its EC20; B-score at 10 µM; 310,000 compounds, 0.45% hits; AID 463165, 2010;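 active = B-score, a plate-corrected calcium signal, over three deviations above library mean, with baseline fluorescence within five deviations of library mean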;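 note: RGS4 expression induced by doxycycline in cells with stable M3 receptor; B-score is computed from the integrated fluorescence ratio over baseline after carbachol; higher B-score means a larger calcium signal and so more RGS4 inhibition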
# Target sequence (P49798 whole entry, looked up): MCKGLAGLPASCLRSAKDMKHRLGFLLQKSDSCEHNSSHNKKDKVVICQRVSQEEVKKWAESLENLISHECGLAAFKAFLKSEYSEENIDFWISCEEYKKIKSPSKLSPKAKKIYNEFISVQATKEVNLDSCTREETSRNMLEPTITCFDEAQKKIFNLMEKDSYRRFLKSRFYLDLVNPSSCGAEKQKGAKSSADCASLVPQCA
# RGS4 pot: RGS4 potentiators or activators, primary screen, cell-based, HEK293 M3R inducible RGS4, calcium flux; carbachol calcium flux Fluo4; hits give low values; B-score at 10 µM; 310,000 compounds, 0.92% hits; AID 463111, 2010;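 active = B-score of the integrated calcium signal more than 4 SD below the library mean, with starting fluorescence not abnormally high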;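 note: negative B-score means reduced calcium response which marks RGS4 activation or potentiation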
#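 Material: M3R-expressing HEK293 line, RGS4 induced by doxycycline | Schedule: Overnight RGS4 induction, 30 min dye load 37 °C, 20 min compound RT | Measured by: Fluo4 fluorescence kinetic imaging of calcium | Read-out: Integrated calcium ratio converted to B score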
# MrgX1 agonist: agonists of human MrgX1 receptor, primary screen, HEK293 cells, Fluo-4 calcium flux. 310,000 compounds, 0.44% hits. B-score at 10 µM. Fluo-4 calcium fluorescence, agonist mode; hits give high values. AID 588627, 2011. Mas-related G-protein coupled receptor member X1 (Homo sapiens), Q96LB2;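 active = calcium response B-score plate-corrected fluorescence ratio at least 3 library SD, with starting fluorescence B-score inside 5 SD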
# Target sequence (Q96LB2 whole entry, looked up): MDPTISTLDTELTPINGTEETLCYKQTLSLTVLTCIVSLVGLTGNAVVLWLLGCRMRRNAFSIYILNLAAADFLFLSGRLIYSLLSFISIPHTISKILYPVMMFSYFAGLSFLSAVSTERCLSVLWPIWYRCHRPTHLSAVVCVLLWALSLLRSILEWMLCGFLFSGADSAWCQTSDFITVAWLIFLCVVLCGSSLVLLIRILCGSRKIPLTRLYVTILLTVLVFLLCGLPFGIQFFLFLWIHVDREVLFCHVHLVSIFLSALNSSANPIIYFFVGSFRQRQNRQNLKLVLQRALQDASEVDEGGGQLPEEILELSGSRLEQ
#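 Material: MrgX1-expressing HEK293 cells; input: 15,000 cells per well; doses: test compound given as first of three sequential additions; schedule: overnight plating before 1 h dye loading; technique: Fluo-4 NW calcium-flux fluorescence, kinetic read; evaluation: baseline-normalised fluorescence change ratio, B-scored; control set: plate-wise positive and negative controls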
# MrgX1 antag: antagonists of human MrgX1 receptor, primary screen, HEK293 cells, Fluo-4 calcium flux; B-score at 10 µM; 310,000 compounds, 1.3% hits; BAM8-22 antagonism; hits give low values; AID 588676, 2011; Mas-related G-protein coupled receptor member X1 (Homo sapiens), Q96LB2;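 active = calcium-response B-score plate-corrected more than 3 library SD below zero, starting fluorescence within 5 deviations, no agonist response on first addition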;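 note: peak minus trough fluorescence over baseline after final BAM8-22 challenge near maximal dose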
# MrgX1 PAM: positive allosteric modulators of MrgX1, primary screen, HEK293 cells, Fluo-4 calcium flux; Mas-related G-protein coupled receptor member X1 (Homo sapiens), Q96LB2; B-score at 10 µM; 310,000 compounds, 0.63% hits; FDSS; hits give high values;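 active = plate-corrected calcium response at least 3 library SD above typical, normal starting fluorescence, not activating the receptor alone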;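 note: compound read alongside a low EC10 to EC30 dose of BAM8-22 agonist; peak minus trough fluorescence over baseline measured at the second addition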
# MrgX1 allo conf: MrgX1 positive allosteric modulators, duplicate retest, confirmation, HEK293 cells, Fluo-4 calcium flux | AID 602413, 2012 | 1,200 compounds, 13% hits | shares compounds with MrgX1 PAM | Fluo-4 calcium fluorescence, FDSS | activation (ratio percentage), % at 10 µM;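 active = ratio at least 3 SD above the weak peptide control, stable starting fluorescence, no direct agonism earlier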;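 note: compound followed by low BAM8-22 agonist challenge near EC20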
# HEK293 Ca flux: nonspecific calcium signal in parental HEK293, confirmation, counter-screen for MrgX1 antagonist project, parental HEK293 cells, Fluo-4 calcium flux; shares compounds with MrgX1 antag; Fluo-4 calcium fluorescence, FDSS; fluorescence ratio F(max-min)/F0 at 10 µM; 4,000 compounds, 2% hits; AID 624111, 2012;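 active = duplicate-averaged calcium fluorescence ratio at least three times the standard deviation of buffer wells, a nonspecific response in parental cells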
# HEK293 Ca counter: calcium response in parental HEK293 cells, primary screen, counter-screen for MrgX1 allosteric activator project, cell-based, Fluo-4 calcium flux, duplicate | Fluo-4 fluorescence ratio; hits give high values | fluorescence ratio F(max-min)/F0 at 10 µM | shares compounds with MrgX1 antag | 4,000 compounds, 0.4% hits;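 active = calcium fluorescence ratio, averaged over duplicates, at least 3 SD of the buffer-well ratio, meaning a nonspecific response in receptor-free cells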;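 note: untransfected parental HEK293 lacking MrgX1 used as counterscreen for MrgX1 allosteric activators; fluorescence change taken during the second addition on a kinetic imager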
# HEK293 Ca cntr2: calcium response in parental HEK293 cells, primary screen, counter-screen for MrgX1 agonist project, cell-based, Fluo-4 calcium flux, duplicate, agonist mode; shares compounds with MrgX1 antag; fluorescence ratio F(max-min)/F0 at 10 µM; 4,000 compounds, 8.7% hits; Fluo-4 calcium fluorescence (FDSS); hits give high values;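 active = calcium fluorescence ratio at least three times the spread of buffer wells, meaning a non-specific response in parental cells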
# Starred values were filed as active, the others as inactive; i = inactive; . = no result shown.
SMILES,RGS4 inh,RGS4 pot,MrgX1 agonist,MrgX1 antag,MrgX1 PAM,MrgX1 allo conf,HEK293 Ca flux,HEK293 Ca counter,HEK293 Ca cntr2
Cc1ccc(OCC(=O)Nc2ccccc2-c2ccccc2)cc1,i,i,i,i,6.6*,i,i,i,i
O=C(COC(=O)CCCNC(=O)c1ccc(Cl)cc1)Nc1cc(Cl)c(Cl)cc1Cl,i,i,i,i,i,.,.,.,.
CCOC(=O)C1CCCCN1Cc1ccc(-c2ccccc2)cc1 (stereo unspecified),i,i,i,i,i,.,.,.,.
CC(=O)N1CCc2cc(Br)cc(S(=O)(=O)NCCN3CCCCC3C)c21 (stereo unspecified),i,i,i,i,9.1*,i,i,i,i
CC(C)CC(CO)N1CCN(C(=O)c2cccc(C(F)(F)F)c2)CCC1=O (stereo unspecified),i,i,i,i,10*,i,i,i,i
COc1cccc(NC(=O)c2ccccc2Br)c1,i,i,i,i,i,.,.,.,.
O=C(Cn1cc2c(n1)CCCCC2)Nc1ccccc1Cl,i,i,i,i,8*,i,i,i,i
O=C(Nc1ccccn1)c1csc2c1CCCC2,i,i,i,i,8.6*,i,i,i,i
NC(N)=N/N=C/c1ccccc1,i,i,i,i,i,.,.,.,.
COc1ccc(-c2nnc(NC(=O)c3ccc(S(=O)(=O)N4COCC4(C)C)cc3)o2)cc1,i,i,i,i,7*,i,i,i,i
C/C(CC(=O)Nc1ccc2ccccc2c1)=N\NC(=O)c1ccc(O)c(O)c1,i,i,i,i,i,.,.,.,.
CSc1ncccc1C(=O)NC1CC(C)(C)Cc2c1cnn2-c1ccccc1C (stereo unspecified),i,i,i,i,17*,i,i,i,i
CC(=O)Cc1nsc(NC(=O)c2ccc(-c3ccccc3Cl)o2)n1,i,i,i,i,26*,i,i,i,i
Cc1cccc2sc(NS(=O)(=O)c3ccccc3)nc12,i,i,i,i,8.3*,i,i,i,i
c1ccc(Sc2ncnc3c2oc2ccccc23)cc1,i,i,i,i,12*,22%*,i,i,i
COc1ccc(-c2cc3ccc(OC(C)C(=O)O)cc3oc2=O)cc1 (stereo unspecified),i,i,i,i,i,.,.,.,.
CCN1CCN(c2nc(C)c3c(n2)CC(C)CC3=O)CC1 (stereo unspecified),i,i,i,i,8*,i,i,i,i
CCc1noc(C)c1C(=O)Nc1nc(-c2ccc(OC)c(OC)c2)cs1,i,i,i,i,i,.,.,.,.
N#Cc1sc(=O)[nH]c1Cl,i,i,i,i,i,.,.,.,.
COC1=C/C(=C/c2c(O)c(C#N)c3ccccn23)C=CC1=O,i,i,i,i,i,.,.,.,.
COc1cc2c(cc1OC)-c1cc(NC3CCCC3)nc(=O)n1CC2,i,i,i,i,i,.,.,.,.
COc1ccccc1Cn1c(=S)[nH]c2cc(C(=O)NCCN(C)C)ccc2c1=O,i,i,i,i,i,.,.,.,.
COc1ccc(/C=N/N2CCN(c3ccc(Cl)cc3)CC2)cc1O,i,i,i,i,i,.,.,.,.
CCN(CC)S(=O)(=O)c1ccc(C)c(NC(=O)CNCCN(C(C)C)C(C)C)c1,i,i,i,i,i,.,.,.,.
COc1cccc(-c2nn(-c3ccccc3)cc2CO)c1,i,i,i,i,12*,i,i,i,i
SMILES,RGS4 inh,RGS4 pot,MrgX1 agonist,MrgX1 antag,MrgX1 PAM,MrgX1 allo conf,HEK293 Ca flux,HEK293 Ca counter,HEK293 Ca cntr2
O=C(Cc1ccc2c(c1)CCCC2)Nc1ccccc1Br,i,i,i,i,7.3*,i,i,i,i
CN(Cc1ccccc1)C(=O)COc1cc(Cl)ccc1Cl,i,i,i,i,i,.,.,.,.
Clc1ccc(-c2nnnn2-c2ccc(Cl)cc2)cc1,i,i,i,i,11*,i,i,i,i
Cc1nn(CCCC(=O)Nc2c(F)cc(F)cc2Br)c(C)c1[N+](=O)[O-],i,i,i,i,i,.,.,.,.
O=C(Nc1ccc(Br)cc1)C1OCCc2ccccc21 (stereo unspecified),i,i,i,i,11*,i,i,i,i
CC(=O)CC1(O)C(=O)Nc2ccccc21 (stereo unspecified),i,i,i,i,i,.,.,.,.
COc1ccccc1-n1c(=O)c2c3c(sc2n2c(SC)nnc12)CCC3,i,i,i,i,15*,i,i,i,i
CCn1c(/N=C/c2ccccc2NS(=O)(=O)c2ccc(C)cc2)nc2ccccc21,.,.,i,i,14*,i,i,i,i
O=C(c1cccn2c(=O)c3ccccc3nc12)N1CCN(Cc2ccc3c(c2)OCO3)CC1,i,i,i,i,i,.,.,.,.
CCOC(=O)c1sc(=NC(=O)COc2ccccc2)n(C)c1C,i,i,i,i,11*,i,i,i,i
COc1ccc(CNC(=O)CN(C)Cc2ccc(C(C)(C)C)cc2)cc1,i,i,i,i,i,.,.,.,.
CC(C)(C)c1cc(N)n2nc(C(C)(C)C)cc2n1,i,i,i,i,7.7*,i,i,i,i
